Results as given in PMC6843711 (ACS Omega, 2019).

What was measured:
diabetic mice [1] = test: Blood glucose levels in diabetic mice; format: in vivo; conditions: LOQ = 20 mM
How it was run: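 Male mice (about 20 ± 2 g) were randomised into eight groups (n = 5). After an 18 h fast, diabetes was induced with a single ip alloxan dose of 50 mg/kg in 0.5 mL, and diabetic animals served as positive control. Test compound was given ip in 0.5 mL for 1 week, with saline as negative control. Cardiac blood was drawn under diethyl ether, and serum (600g, 15 min) was assayed for glucose. Triplicate; mean ± SD; Kruskal–Wallis, p < 0.05.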

[2] = DPPH free radical scavenging assay
How it was run: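 Methanolic test compound at 0.2–1.0 μg/mL was mixed with 0.004% methanolic DPPH and kept in the dark for 30 min. Absorbance was read at 517 nm. Compound solution without DPPH served as blank and DPPH alone as control. Percent inhibition was derived from absorbance with and without antioxidant. Each measurement was repeated three times.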

diabetic mice [3] = test: Hematological study in vivo; conditions: ip; for Alb / Chlst / Cr / TG / UA: serum
How it was run: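 Alloxan-diabetic male mice (single 50 mg/kg ip after 18 h fast; n = 5 per group) received test compound ip for 1 week, with a saline group as control. Cardiac blood was drawn under diethyl ether into 10% EDTA for automated haematology (RBC, WBC, Hb, MCV, MCH, MCHC, PLT, RDW, HCT) and into plain tubes. Serum (600g, 15 min) was assayed for albumin, uric acid, glucose, triglyceride and cholesterol. Triplicate; mean ± SD; Kruskal–Wallis.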

[4] = read-out: IC50, inhibition of CuSO4-induced oxidation of human LDL; cited from earlier work

Row | HB (diabetic mice [3]; dose 0.3 mM) [g/dL] | HCT (diabetic mice [3]; dose 0.3 mM) [%] | MCH (diabetic mice [3]; dose 0.3 mM) | MCHC (diabetic mice [3]; dose 0.3 mM) [g/dL] | MCV (diabetic mice [3]; dose 0.3 mM) [μm^3] | RBC (diabetic mice [3]; dose 0.3 mM) | RDW (diabetic mice [3]; dose 0.3 mM) [%] | WBC (diabetic mice [3]; dose 0.3 mM) | HB (diabetic mice [3]; dose 0.5 mM) [g/dL] | HCT (diabetic mice [3]; dose 0.5 mM) [%] | MCH (diabetic mice [3]; dose 0.5 mM) | MCHC (diabetic mice [3]; dose 0.5 mM) [g/dL] | MCV (diabetic mice [3]; dose 0.5 mM) [μm^3] | RBC (diabetic mice [3]; dose 0.5 mM) | Compound | Mean blood glucose level (diabetic mice [1]; conc. 0.3 mM) [mM] | Inhibition percent (%), DPPH scavenging ([2]; conc. 0.2 μg mL^–1) [%] | Inhibition percent (%), DPPH scavenging ([2]; conc. 0.4 μg mL^–1) [%] | Inhibition percent (%), DPPH scavenging ([2]; conc. 0.6 μg mL^–1) [%] | Inhibition percent (%), DPPH scavenging ([2]; conc. 0.8 μg mL^–1) [%] | Inhibition percent (%), DPPH scavenging ([2]; conc. 1.0 μg mL^–1) [%] | also measured
1 | 8.0 ± 0.2 | 18.1 ± 0.1 | 15.8 ± 0.1 ρg | 44.0 ± 0.2 | 44.9 | 8.05 10^6/mm^3 | 12.2 ± 0.01 | 3.15 10^3/mm^3 | 10.9 ± 0.1 | 34.9 ± 0.2 | 15.8 ± 0.1 ρg | 41.2 ± 0.2 | 44.1 | 7.92 10^6/mm^3 | Cc1ccc(N2C(=O)c3ccccc3NC2c2c(C)nn(-c3ccccc3)c2Cl)c(C)c1 (stereo not drawn) [Compound 4k, 2-(5-Chloro-3-methyl-1-phenyl-1H-pyrazol-4-yl)-3-(2,4-dimethylphenyl)-2,3-dihydroquinazolin-4(1H)-one] | 29 ± 1 | 67.72 ± 0.2 | 67.80 ± 0.3 | 67.87 ± 0.1 | 67.95 ± 0.2 | 68.03 ± 0.1 | RDW (diabetic mice [3]; dose 0.5 mM): 24.8 ± 0.01%; WBC (diabetic mice [3]; dose 0.5 mM): 2.8 10^3/mm^3; Alb (diabetic mice [3]; dose 0.3 mM): 2.8 ± 0.07 g/dL; Chlst (diabetic mice [3]; dose 0.3 mM): 64 ± 3.2 mg/dL; Cr (diabetic mice [3]; dose 0.3 mM): 0.45 ± 0.05 mg/dL; TG (diabetic mice [3]; dose 0.3 mM): 127 ± 2.5 mg/dL; UA (diabetic mice [3]; dose 0.3 mM): 66 ± 2.7 µM; Alb (diabetic mice [3]; dose 0.5 mM): 2.8 ± 0.03 g/dL; Chlst (diabetic mice [3]; dose 0.5 mM): 60 ± 6 mg/dL; Cr (diabetic mice [3]; dose 0.5 mM): 0.42 ± 0.05 mg/dL; TG (diabetic mice [3]; dose 0.5 mM): 121 ± 4 mg/dL; UA (diabetic mice [3]; dose 0.5 mM): 67 ± 3.3 µM
2 | 14.8 ± 0.34 | 38.6 ± 0.1 | 15.7 ± 0.2 ρg | 38.6 ± 0.2 | 40.2 | 9.34 10^6/mm^3 | 22.5 ± 0.01 | 7.6 10^3/mm^3 | 14.8 ± 0.3 | 39.6 ± 0.08 | 15.5 ± 0.03 ρg | 38.2 ± 0.1 | 39.9 | 9.17 10^6/mm^3 | Cc1nn(-c2ccccc2)c(Cl)c1C1Nc2ccccc2C(=O)N1c1ccc(Cl)cc1 (stereo not drawn) [Compound 4j, 2-(5-Chloro-3-methyl-1-phenyl-1H-pyrazol-4-yl)-3-(4-chlorophenyl)-2,3-dihydroquinazolin-4(1H)-one] | – | 79.9 ± 0.9 | 87.68 ± 0.7 | 93.58 ± 1 | 99.37 ± 0.7 | 102 ± 2 | PLT (diabetic mice [3]; dose 0.3 mM): 1350 10^3/mm^3; PLT (diabetic mice [3]; dose 0.5 mM): 1326 10^3/mm^3; RDW (diabetic mice [3]; dose 0.5 mM): 22.2 ± 0.02%; WBC (diabetic mice [3]; dose 0.5 mM): 8 10^3/mm^3; Alb (diabetic mice [3]; dose 0.3 mM): 2.9 ± 0.02 g/dL; Chlst (diabetic mice [3]; dose 0.3 mM): 66 ± 1.4 mg/dL; Cr (diabetic mice [3]; dose 0.3 mM): 0.41 ± 0.07 mg/dL; TG (diabetic mice [3]; dose 0.3 mM): 123 ± 3 mg/dL; UA (diabetic mice [3]; dose 0.3 mM): 65 ± 2 µM; Alb (diabetic mice [3]; dose 0.5 mM): 2.8 ± 0.01 g/dL; Chlst (diabetic mice [3]; dose 0.5 mM): 62 ± 2.8 mg/dL; Cr (diabetic mice [3]; dose 0.5 mM): 0.41 ± 0.09 mg/dL; TG (diabetic mice [3]; dose 0.5 mM): 116 ± 3 mg/dL; UA (diabetic mice [3]; dose 0.5 mM): 65 ± 2 µM
3 | – | – | – | – | – | – | – | – | – | – | – | – | – | – | Cc1ccc(N2C(=O)c3ccccc3NC2c2c(C)nn(-c3ccccc3)c2Cl)cc1C (stereo not drawn) [Compound 4l, 2-(5-Chloro-3-methyl-1-phenyl-1H-pyrazol-4-yl)-3-(3,4-dimethylphenyl)-2,3-dihydroquinazolin-4(1H)-one] | – | 60.14 ± 0.1 | 60.19 ± 0.2 | 60.25 ± 0.2 | 60.30 ± 0.1 | 60.35 ± 0.2 | –
4 | – | – | – | – | – | – | – | – | – | – | – | – | – | – | Cc1nn(-c2ccccc2)c(Cl)c1C1Nc2ccccc2C(=O)N1c1ccccc1 (stereo not drawn) [Compound 4g, 2-(5-Chloro-3-methyl-1-phenyl-1H-pyrazol-4-yl)-3-phenyl-2,3-dihydroquinazolin-4(1H)-one] | 65 ± 2 | 20.71 ± 0.2 | 20.32 ± 0.2 | 20.51 ± 0.1 | 21.16 ± 0.1 | 20.62 ± 0.5 | Mean blood glucose level (diabetic mice [1]; conc. 0.5 mM): 27 ± 1 mM
5 | – | – | – | – | – | – | – | – | – | – | – | – | – | – | magnolamide | – | – | – | – | – | – | IC50 [4]: 9.7 µM
6 | 14.5 ± 0.1 | 37.1 ± 0.1 | 15.8 ± 0.1 ρg | 44.0 ± 0.2 | 40.9 | 9.05 10^6/mm^3 | 21.8 ± 0.03 | 5.3 10^3/mm^3 | 14.2 ± 0.25 | 37.9 ± 0.1 | 15.5 ± 0.23 ρg | 41.2 ± 0.1 | 40.1 | 9.92 10^6/mm^3 | Cc1ccc(N2C(=O)c3ccccc3NC2c2c(C)nn(-c3ccccc3)c2Cl)cc1 (stereo not drawn) [Compound 4h, 2-(5-Chloro-3-methyl-1-phenyl-1H-pyrazol-4-yl)-3-(p-tolyl)-2,3-dihydroquinazolin-4(1H)-one] | 44 ± 1 | 11.42 ± 0.03 | 11.44 ± 0.02 | 11.46 ± 0.02 | 11.48 ± 0.04 | 11.50 ± 0.07 | Mean blood glucose level (diabetic mice [1]; conc. 0.5 mM): 22 ± 1 mM; RDW (diabetic mice [3]; dose 0.5 mM): 23.6 ± 0.02%; WBC (diabetic mice [3]; dose 0.5 mM): 5.6 10^3/mm^3; Alb (diabetic mice [3]; dose 0.3 mM): 2.7 ± 0.04 g/dL; Chlst (diabetic mice [3]; dose 0.3 mM): 64 ± 3.2 mg/dL; Cr (diabetic mice [3]; dose 0.3 mM): 0.41 ± 0.05 mg/dL; TG (diabetic mice [3]; dose 0.3 mM): 127 ± 1.5 mg/dL; UA (diabetic mice [3]; dose 0.3 mM): 61 ± 3 µM; Alb (diabetic mice [3]; dose 0.5 mM): 2.7 ± 0.02 g/dL; Chlst (diabetic mice [3]; dose 0.5 mM): 58 ± 6 mg/dL; Cr (diabetic mice [3]; dose 0.5 mM): 0.4 ± 0.05 mg/dL; TG (diabetic mice [3]; dose 0.5 mM): 109 ± 0.7 mg/dL; UA (diabetic mice [3]; dose 0.5 mM): 62 ± 1.5 µM
7 | – | – | – | – | – | – | – | – | – | – | – | – | – | – | O=C1O[C@H]([C@@H](O)CO)C(O)=C1O [AA, Ascorbic Acid, reference compound] | – | 53.13 ± 0.7 | 61.22 ± 0.7 | 69.18 ± 1 | 88.47 ± 0.9 | 98.03 ± 2 | –
8 | – | – | – | – | – | – | – | – | – | – | – | – | – | – | Cc1nn(-c2ccccc2)c(Cl)c1C1Nc2ccccc2C(=O)N1c1ccc(O)cc1 (stereo not drawn) [Compound 4i, 2-(5-Chloro-3-methyl-1-phenyl-1H-pyrazol-4-yl)-3-(4-hydroxyphenyl)-2,3-dihydroquinazolin-4(1H)-one] | 44 ± 1 | 80.07 ± 0.77 | 81.18 ± 0.5 | 83.9 ± 0.1 | 85.62 ± 0.3 | 86.47 ± 0.27 | Mean blood glucose level (diabetic mice [1]; conc. 0.5 mM): <LOQ
